Reference: ChEMBL document CHEMBL2331334, “Hybrid furoxanyl N-acylhydrazone derivatives as hits for the development of neglected diseases drug candidates” (Eur J Med Chem, 2013)
Converted amounts (≈) assume the structure as drawn.

What was measured:
[1] = tested on: Mycobacterium tuberculosis; experiment: Antimycobacterial activity against Mycobacterium tuberculosis H37Rv assessed as growth inhibition after 5 days by MTT assay; assay type: functional; conditions: 120 h
Method in brief: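 MTB inoculum made from 20–30-day slant growth in Tween 80/0.2% BSA, adjusted to McFarland No. 1, then diluted in 7H9GC broth (Middlebrook 7H9, glycerol, Casitone, OADC). Final inoculum about 1.2 × 10^6 CFU/mL. Compounds taken from DMSO stock to final 0.4–25 in broth, with a DMSO control. Plates run 5 days at 37 °C, then tetrazolium (MTT)–Tween 80 added for a further 24 h at 37 °C. Read-out is MIC.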

[2] = Cytotoxicity against mouse J774.1 cells assessed as cell viability after 48 hrs by MTT assay; assay type: cell-based; conditions: J774.1, 48 h
Method in brief: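 J774.1 macrophages in DMEM with 4 mM L-glutamine and 10% heat-inactivated FCS, 5×10^4 cells/well, attached 48 h at 37 °C, 5% CO2. Exposed 48 h to compounds (12.5–400.0 µM) or vehicle. MTT 0.1 mg/mL final, 3 h at 37 °C; formazan dissolved in DMSO/glycine buffer pH 10.5, A560. IC50 by linear regression versus solvent control.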

[3] = tested on: Trypanosoma cruzi; experiment: Trypanosomicidal activity against axenic epimastigote stage of Trypanosoma cruzi Tulahuen 2 assessed as growth inhibition; assay type: functional, organism-based
Method in brief: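 Tulahuen 2 epimastigotes grown axenically at 28 °C in BHI-tryptose with 5% FCS, harvested late log phase, 3×10^6/mL in 24-well plates. Compound added from DMSO stock (≤1% DMSO). Growth as A590 at day 0 and day 5; % inhibition from blank-corrected absorbances; ID50 = concentration halving absorbance relative to untreated controls.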

[4] = tested on: Trypanosoma cruzi; experiment: Trypanosomicidal activity against amastigote stage of Trypanosoma cruzi Tulahuen C4 transfected with beta-D-galactosidase infected in african green monkey Vero cells assessed as growth inhibition incubated 5 days prior to beta-D-galactopyranoside addition measured after 4 to 5 hrs by colorimetric assay; assay type: functional, organism-based
Method in brief: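 VERO monolayer in phenol red-free RPMI 1640 with 10% FCS, infected with 5×10^4 LacZ-transfected Tulahuen C4 trypomastigotes/well, 24 h at 37 °C, 5% CO2. Compounds added for 5 days. CPRG substrate added, 4–5 h at 37 °C, A570. Actives (>50% inhibition) retested in duplicate at 10.0–0.16; IC50 by logarithmic regression versus untreated control.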

[5] = Selectivity index, ratio of IC50 for mouse J774.1 cells to MIC for Mycobacterium tuberculosis H37Rv; assay type: functional
Method in brief: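 Cytotoxicity: J774.1 macrophages in DMEM with 4 mM L-glutamine and 10% heat-inactivated FCS, seeded at 5 × 10^4/well, attached 48 h at 37 °C, 5% CO2. Exposed 48 h to 12.5–400.0 µM compound or vehicle. MTT at 0.1 mg/mL final for 3 h, formazan dissolved in DMSO/glycine buffer pH 10.5, A560 read. IC50 by linear regression, divided by the MIC against the same MTB strain.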

[6] = Selectivity index, ratio of IC50 for mouse J774.1 cells to IC50 for amastigote stage of Trypanosoma cruzi Tulahuen C4; assay type: toxicity; conditions: read-out: Ratio IC50
[7] = Selectivity index, ratio of IC50 for mouse J774.1 cells to IC50 for axenic amastigote stage of Leishmania amazonensis MHOM/BR/76/LTB-012; assay type: toxicity; conditions: read-out: Ratio IC50
[8] = tested on: Leishmania amazonensis; experiment: Leishmanicidal activity against axenic amastigote stage of Leishmania amazonensis MHOM/BR/76/LTB-012 assessed as growth inhibition after 72 hrs by MTT assay; assay type: functional, organism-based; conditions: MHOM/BR/76/LTB-012, 72 h
Method in brief: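 L. amazonensis axenic amastigotes (MHOM/BR/76/LTB-012), weekly passages in MAA/20 at 32 °C, 5% CO2. Seeded in 96-well plates; compounds in DMSO at 100 to 1 final, 72 h. MTT added for 4 h, stopped with 50% isopropanol–10% SDS, 30 min agitation at room temperature, A570. Triplicate; % inhibition versus control, IC50 from several concentrations.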

[9] = Selectivity index, ratio of IC50 for african green monkey Vero cells to IC50 for amastigote stage of Trypanosoma cruzi Tulahuen C4; assay type: toxicity, cell-based; conditions: read-out: Ratio IC50
[10] = Aqueous stability of the compound in Tris.HCl buffer at pH 8.3 at 1 mM after 24 hrs by spectrophotometric analysis; assay type: physicochemical; conditions: pH 8.3, 24 h, 1000 µM
Method in brief: (§1)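 Compound from DMSO stock, 1 mM final in aqueous buffer (KCl·HCl pH 2, acetate pH 5, Tris·HCl pH 7.4 or 8.3), incubated 37 °C for 24 h. Absorbance spectrum 250–450 nm compared with a freshly prepared, unincubated solution. TLC of ethyl acetate extracts to confirm or exclude decomposition products.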

[11] = Aqueous stability of the compound in acetate buffer at pH 5 at 1 mM after 24 hrs by spectrophotometric analysis; assay type: physicochemical; conditions: pH 5, 24 h, 1000 µM; method in brief: as §1
[12] = Aqueous stability of the compound in Tris.HCl buffer at pH 7.4 at 1 mM after 24 hrs by spectrophotometric analysis; assay type: physicochemical; conditions: pH 7.4, 24 h, 1000 µM; method in brief: as §1
[13] = tested on: Plasma; experiment: Metabolic stability in human plasma at pH 3 at 40 uM after 3 hrs; assay type: ADME, cell-free; conditions: pH 3, 3 h
[14] = Aqueous stability of the compound in KCl.HCl buffer at pH 2 at 1 mM after 24 hrs by spectrophotometric analysis; assay type: physicochemical; conditions: pH 2, 24 h, 1000 µM; method in brief: as §1

Row | SMILES | MIC [1] [µM] | IC50 [2] [µM] | IC50 [3] [µM] | IC50 [4] [µM] | Selectivity Index [5] | further results
1 | COc1ccc(/C=N/NC(=O)c2no[n+]([O-])c2C)cc1OC | > 81.6 | > 400 | – | – | – | –
2 | O=C(N/N=C/c1c(-c2ccccc2)no[n+]1[O-])c1cnn(-c2ccccc2)c1 | > 66.8 | 41.7 | > 150 | > 26.7 | <0.6 | –
3 | Cc1c(C(=O)N/N=C/c2c(-c3ccccc3)no[n+]2[O-])no[n+]1[O-] | > 75.8 | > 400 | 25.1 | > 30.3 | – | –
4 | COC(=O)c1no[n+]([O-])c1C | – | – | > 50 | > 62.3 | – | –
5 | Cc1[nH]cnc1C(=O)N/N=C/c1no[n+]([O-])c1C | > 100 | > 400 | > 150 | > 40 | – | –
6 | Cc1c(C(=O)NN)no[n+]1[O-] | – | – | > 50 | > 62.3 | – | –
7 | Cc1c(C(=O)N/N=C/c2ccc([N+](=O)[O-])s2)no[n+]1[O-] | 42.1 (≈ 12.5 µg/mL) | > 400 | 50 | > 33.7 | >10 | –
8 | NNC(=O)c1cccnc1 [NICOTINIC ACID HYDRAZIDE] | – | – | > 150 | > 73 | – | –
9 | NNC(=O)c1cnn(-c2ccccc2)c1 | – | – | – | > 49.5 | – | –
10 | Cc1c(C(=O)N/N=C/c2ccc(Br)cc2)no[n+]1[O-] | > 74 | 162 | > 150 | > 29.6 | <2 | selectivity ratio [6]: < 5
11 | Cc1c(C(=O)N/N=C/c2ccc([N+](=O)[O-])cc2)no[n+]1[O-] | > 85.9 | > 300 | > 150 | > 34.4 | – | selectivity ratio [7]: > 38; IC50 [8]: 7.9 µM
12 | NNC(=O)c1ccc2c(c1)OCO2 | – | – | > 150 | > 55.6 | – | –
13 | Cc1c(/C=N/NC(=O)c2cccnc2)no[n+]1[O-] | > 101 | > 400 | > 150 | > 40.5 | – | –
14 | Cc1c(/C=N/NC(=O)c2cnn(-c3ccccc3)c2)no[n+]1[O-] | > 80.1 | 295 | > 150 | > 32.1 | <4 | –
15 | Cc1c(C(=O)N/N=C/c2ccccn2)no[n+]1[O-] | > 101 | > 400 | > 150 | > 40.5 | – | –
16 | Cc1c(C(=O)N/N=C/c2ccc3c(c2)OCO3)no[n+]1[O-] | > 86.2 | > 400 | > 150 | > 34.5 | – | –
17 | Cc1c(/C=N/NC(=O)c2ccc3c(c2)OCO3)no[n+]1[O-] | > 86.2 | 132 | > 150 | > 34.5 | <1.5 | selectivity ratio [6]: < 1.5; selectivity ratio [7]: 40; IC50 [8]: 3.3 µM
18 | Cc1nc2ccccn2c1C(=O)N/N=C/c1ccc2no[n+]([O-])c2c1 | 77.2 (≈ 26 µg/mL) | 141 | > 150 | > 30.9 | 1.8 | selectivity ratio [6]: < 4
19 | Cc1c(C(=O)N/N=C/c2ccc([N+](=O)[O-])o2)no[n+]1[O-] | 44.5 (≈ 12.5 µg/mL) | 68 | 50.1 | > 35.6 | 1.5 | selectivity ratio [6]: < 2
20 | COc1ccc(/C=N/NC(=O)c2no[n+]([O-])c2C)cc1O | > 85.6 | > 400 | – | – | – | selectivity ratio [7]: > 48; IC50 [8]: 8.3 µM

Row | SMILES | MIC [1] [µM] | IC50 [2] [µM] | IC50 [3] [µM] | IC50 [4] [µM] | Selectivity Index [5] | further results
21 | CC(=O)Nc1ccc(/C=N/NC(=O)c2no[n+]([O-])c2C)cc1 | > 82.5 | 235 | > 150 | > 33 | <3 | –
22 | Cc1nc2ccccn2c1C(=O)NN | – | – | > 150 | > 52.6 | – | selectivity ratio [7]: > 13; IC50 [8]: 29.8 µM
23 | Cc1c(C(=O)N/N=C/c2ccco2)no[n+]1[O-] | > 106 | > 400 | > 150 | > 42.4 | – | –
24 | O=C(N/N=C/c1c(-c2ccccc2)no[n+]1[O-])c1cccnc1 | 40.5 (≈ 12.5 µg/mL) | 195 | 58.9 | > 32.4 | 5 | selectivity ratio [6]: < 6
25 | Cc1c(C(=O)N/N=C/c2ccc(C(=O)O)cc2)no[n+]1[O-] | > 86.2 | > 300 | > 150 | > 34.5 | – | –
26 | Cc1c(C(=O)N/N=C/c2ccc(N(C)C)cc2)no[n+]1[O-] | > 86.5 | 129 | > 150 | > 34.6 | <1.5 | selectivity ratio [6]: < 3
27 | O=C(N/N=C/c1ccc2nonc2c1)c1ccncc1 | > 93.6 | > 400 | > 150 | > 37.5 | – | –
28 | Cc1c(C(=O)N/N=C/c2ccc3no[n+]([O-])c3c2)no[n+]1[O-] | 82.2 (≈ 25 µg/mL) | > 400 | > 150 | > 32.9 | >5 | –
29 | Cc1[nH]cnc1C(=O)N/N=C/c1c(-c2ccccc2)no[n+]1[O-] | > 80.1 | > 400 | > 150 | > 32.1 | – | –
30 | CC1CS(=O)(=O)CCN1/N=C/c1ccc([N+](=O)[O-])o1 (stereo not given) [NIFURTIMOX] | – | – | – | 10.4 | – | selectivity ratio [6]: 27; selectivity ratio [9]: 7.7
31 | O=C(N/N=C/c1ccc2no[n+]([O-])c2c1)c1cccnc1 | 44.2 (≈ 12.5 µg/mL) | 31 | 35.5 | > 35.3 | 0.7 | Stability [10]: Stable; Stability [11]: Stable; selectivity ratio [6]: < 0.9; Stability [12]: Stable; Stability [13]: Stable; Stability [14]: Stable
32 | Cc1c(C(=O)N/N=C/c2ccccc2O)no[n+]1[O-] | > 95.4 | 246 | 39.8 | > 38.7 | <3 | selectivity ratio [6]: < 6
33 | Cc1nc2ccccn2c1C(=O)N/N=C/c1no[n+]([O-])c1C | > 83.3 | > 400 | > 150 | > 33.3 | – | selectivity ratio [7]: > 32; IC50 [8]: 12.6 µM
34 | Cc1c(/C=N/NC(=O)c2no[n+]([O-])c2C)no[n+]1[O-] | > 93.6 | > 400 | 81.3 | > 37.5 | – | –
35 | O=C(N/N=C/c1ccc2nonc2c1)c1cccnc1 | > 93.6 | 209 | > 150 | > 37.5 | <2 | selectivity ratio [6]: < 5.5
36 | Cc1c(C(=O)N/N=C/c2ccc(C(F)(F)F)cc2)no[n+]1[O-] | > 79.6 | > 400 | > 150 | > 31.9 | – | –
37 | Cc1c(C(=O)N/N=C/c2ccccc2)no[n+]1[O-] | > 102 | > 400 | 151 | > 40.7 | – | –
38 | NNC(=O)c1ccncc1 [ISONIAZID] | 0.4 (≈ 0.0549 µg/mL) | > 400 | > 150 | – | >1000 | –
39 | Cc1c(C(=O)N/N=C/c2cccc(O)c2)no[n+]1[O-] | > 95.4 | > 400 | > 150 | > 38.2 | – | selectivity ratio [7]: > 89; IC50 [8]: 4.5 µM
40 | COc1cc(/C=N/NC(=O)c2no[n+]([O-])c2C)cc(OC)c1OC | > 74.4 | > 300 | – | – | – | –
